# Key:
# [1] = Cytotoxicity against cat CRFK cells by MTS assay; type: cell-based, Felis catus; conditions: crfk
# Outline: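 In uninfected CRFK cells, the 50% cytotoxic concentration was derived from cell viability measured by the colorimetric formazan-based MTS assay.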
# Felid alphaherpesvirus 1 = experiment: Antiviral activity against Feline herpes virus infected in cat CRFK cells assessed as protection against virus-induced cytopathogenicity after 2 days by MTS assay; type: functional, organism-based; conditions: Felid alphaherpesvirus 1, CRFK, 48 h
# Human alphaherpesvirus 1 [2] = experiment: Antiviral activity against acyclovir-resistant TK deficient Herpes simplex virus-1 KOS infected in human HEL cells assessed as protection against virus-induced cytopathogenicity after 2 days; type: functional, organism-based; conditions: Human alphaherpesvirus 1, KOS, 48 h
# MDCK = experiment: Cytotoxicity against MDCK cells by MTS assay; type: cell-based, Canis lupus familiaris; conditions: dog, mdck
# Outline: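 In Madin Darby canine kidney cells, the 50% cytotoxic concentration was derived from cell viability measured by the colorimetric formazan-based MTS assay.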
# [3] = Selectivity index, ratio of minimum concentration required to cause microscopically detectable alteration in human HEL cells to EC50 for acyclovir-resistant TK deficient Herpes simplex virus-1 KOS; type: toxicity, cell-based; conditions: read-out: Selectivity Index
# Outline: (§1)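 Cytotoxicity was taken as the concentration causing a microscopically detectable change in normal cell morphology (Vero or HEL). […] The selectivity index is the first divided by the second.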
# Influenza A virus [4] = experiment: Antiviral activity against influenza A virus H1N1 infected in MDCK cells assessed as protection against virus-induced cytopathogenicity at 100 ug/ml after 2 days; type: functional, organism-based
# Outline: (§2)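 Infected MDCK cells were treated. […] N.A. means not active at the highest concentration tested or at a subtoxic concentration.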
# Human respirovirus 3 = experiment: Antiviral activity against Para influenza-3 virus infected in african green monkey Vero cells assessed as protection against virus-induced cytopathogenicity after 2 days; type: functional, organism-based; conditions: Human respirovirus 3, Vero, 48 h
# [5] = system: Feline infectious peritonitis virus; experiment: Antiviral activity against Feline coronavirus FIPV infected in cat CRFK cells assessed as protection against virus-induced cytopathogenicity after 2 days by MTS assay; type: functional, cell-based; conditions: Alphacoronavirus 1, CRFK, 48 h
# [6] = Cytotoxicity against human HeLa cells assessed as minimum concentration required to cause microscopically detectable alteration after 2 days; type: cell-based; conditions: read-out: Activity
# [7] = system: Vesicular stomatitis virus; experiment: Antiviral activity against Vesicular stomatitis virus infected in human HeLa cells assessed as protection against virus-induced cytopathogenicity after 2 days; type: functional, organism-based; conditions: 48 h
# [8] = Cytotoxicity against human HEL cells assessed as minimum concentration required to cause microscopically detectable alteration after 2 days; type: cell-based; conditions: read-out: Activity
# Influenza A virus [9] = experiment: Antiviral activity against Influenza A virus H3N2 infected in MDCK cells assessed as cell viability at 100 ug/ml after 2 days by MTS assay; type: functional, organism-based
# [10] = system: Vesicular stomatitis virus; experiment: Antiviral activity against Vesicular stomatitis virus infected in human HEL cells assessed as protection against virus-induced cytopathogenicity after 2 days; type: functional, organism-based; conditions: 48 h
# Influenza A virus [11] = experiment: Antiviral activity against Influenza A virus H3N2 infected in MDCK cells assessed as protection against virus-induced cytopathogenicity at 100 ug/ml after 2 days; type: functional, organism-based; outline: as §2
# Influenza A virus [12] = experiment: Antiviral activity against influenza A virus H1N1 infected in MDCK cells assessed as cell viability at 100 ug/ml after 2 days by MTS assay; type: functional, organism-based
# Coxsackievirus B4 [13] = experiment: Antiviral activity against Coxsackie virus B4 infected in african green monkey Vero cells assessed as protection against virus-induced cytopathogenicity after 2 days; type: functional, organism-based; conditions: Enterovirus B, 48 h
# [14] = system: Mammalian orthoreovirus 1; experiment: Antiviral activity against Reovirus-1 infected in african green monkey Vero cells assessed as protection against virus-induced cytopathogenicity after 2 days; type: functional, organism-based; conditions: Mammalian orthoreovirus 1, Vero, 48 h
# Influenza B virus [15] = experiment: Antiviral activity against influenza B virus infected in MDCK cells assessed as protection against virus-induced cytopathogenicity at 100 ug/ml after 2 days; type: functional, organism-based; outline: as §2
# Sindbis virus = experiment: Antiviral activity against Sindbis virus infected in african green monkey Vero cells assessed as protection against virus-induced cytopathogenicity after 2 days; type: functional, organism-based; conditions: 48 h
# Influenza B virus [16] = experiment: Antiviral activity against influenza B virus infected in MDCK cells assessed as cell viability at 100 ug/ml after 2 days by MTS assay; type: functional, organism-based
# [17] = Selectivity index, ratio of minimum concentration required to cause microscopically detectable alteration in human HEL cells to EC50 for acyclovir-resistant TK deficient Vaccina virus; type: toxicity, cell-based; conditions: read-out: Selectivity Index; outline: as §1
# [18] = Cytotoxicity against african green monkey Vero cells assessed as minimum concentration required to cause microscopically detectable alteration after 2 days; type: cell-based; conditions: chlorocebus sabaeus, read-out: Activity
# [19] = Selectivity index, ratio of minimum concentration required to cause microscopically detectable alteration in human HEL cells to EC50 for Herpes simplex virus-1 KOS; type: toxicity, cell-based; conditions: read-out: Selectivity Index; outline: as §1
# [20] = system: Respiratory syncytial virus; experiment: Antiviral activity against Respiratory syncytial virus infected in human HeLa cells assessed as protection against virus-induced cytopathogenicity after 2 days; type: functional, organism-based; conditions: 48 h
# [21] = Selectivity index, ratio of minimum concentration required to cause microscopically detectable alteration in human HEL cells to EC50 for Herpes simplex virus-2 G; type: toxicity, cell-based; conditions: read-out: Selectivity Index; outline: as §1
# Human alphaherpesvirus 1 [22] = experiment: Antiviral activity against Herpes simplex virus-1 KOS infected in human HEL cells assessed as protection against virus-induced cytopathogenicity after 2 days; type: functional, organism-based; conditions: Human alphaherpesvirus 1, KOS, 48 h
# Punta Toro virus = experiment: Antiviral activity against Punta Toro virus infected in african green monkey Vero cells assessed as protection against virus-induced cytopathogenicity after 2 days; type: functional, organism-based; conditions: 48 h
# Human alphaherpesvirus 2 = experiment: Antiviral activity against Herpes simplex virus-2 G infected in human HEL cells assessed as protection against virus-induced cytopathogenicity after 2 days; type: functional, organism-based; conditions: Human alphaherpesvirus 2, strain G, 48 h
# [23] = Cytotoxicity against MDCK cells assessed as minimum concentration required to cause microscopically detectable alteration after 2 days; type: cell-based, Canis lupus familiaris; conditions: dog, read-out: Activity
# Coxsackievirus B4 [24] = experiment: Antiviral activity against Coxsackie virus B4 infected in human HeLa cells assessed as protection against virus-induced cytopathogenicity after 2 days; type: functional, organism-based; conditions: Enterovirus B, 48 h
# Influenza B virus [25] = experiment: Antiviral activity against influenza B virus infected in MDCK cells assessed as cell viability after 2 days by MTS assay; type: functional, organism-based
# Influenza B virus [26] = experiment: Antiviral activity against influenza B virus infected in MDCK cells assessed as protection against virus-induced cytopathogenicity after 2 days; type: functional, organism-based; outline: as §2
Compound,CC50 [1],EC50 (Felid alphaherpesvirus 1),EC50 (Human alphaherpesvirus 1 [2]),CC50 (MDCK),EC50 (Influenza A virus [4]),EC50 (Human respirovirus 3),EC50 [5],MCC at 48 h [6],EC50 [7],MCC at 48 h [8],EC50 (Influenza A virus [9]),EC50 [10],EC50 (Influenza A virus [11]),EC50 (Influenza A virus [12]),EC50 (Coxsackievirus B4 [13]),EC50 [14],EC50 (Influenza B virus [15]),EC50 (Sindbis virus),EC50 (Influenza B virus [16]),MCC at 48 h [23],other results
O=c1c2ccccc2nc(-c2ccccc2)n1/N=C/c1ccccc1,3.7 µg/mL,> 0.8 µg/mL,9 µg/mL,15 µg/mL,Not Active,> 4 µg/mL,> 0.8 µg/mL,20 µg/mL,> 4 µg/mL,> 100 µg/mL,Not Active,> 100 µg/mL,Not Active,Not Active,> 4 µg/mL,> 4 µg/mL,Not Active,> 4 µg/mL,Not Active,20 µg/mL,selectivity ratio [3]: 11; selectivity ratio [17]: 11; MCC at 48 h [18]: 20 µg/mL; selectivity ratio [19]: 14; EC50 [20]: > 4 µg/mL; selectivity ratio [21]: 11; EC50 (Human alphaherpesvirus 1 [22]): 7 µg/mL; EC50 (Punta Toro virus): > 4 µg/mL; EC50 (Human alphaherpesvirus 2): 9 µg/mL; EC50 (Coxsackievirus B4 [24]): > 4 µg/mL
COc1ccc(/C=N/n2c(-c3ccccc3)nc3ccccc3c2=O)cc1,13.7 µg/mL,> 4 µg/mL,9 µg/mL,8.2 µg/mL,Not Active,> 20 µg/mL,> 4 µg/mL,20 µg/mL,> 4 µg/mL,> 100 µg/mL,Not Active,> 100 µg/mL,Not Active,Not Active,> 20 µg/mL,> 20 µg/mL,Not Active,> 20 µg/mL,Not Active,20 µg/mL,selectivity ratio [3]: 11; selectivity ratio [17]: 11; MCC at 48 h [18]: 100 µg/mL; selectivity ratio [19]: 11; EC50 [20]: > 4 µg/mL; selectivity ratio [21]: 13; EC50 (Human alphaherpesvirus 1 [22]): 9 µg/mL; EC50 (Punta Toro virus): > 20 µg/mL; EC50 (Human alphaherpesvirus 2): 8 µg/mL; EC50 (Coxsackievirus B4 [24]): > 4 µg/mL
COc1ccccc1/C=N/n1c(-c2ccccc2)nc2ccccc2c1=O,14.4 µg/mL,> 4 µg/mL,> 20 µg/mL,12.4 µg/mL,Not Active,> 20 µg/mL,> 4 µg/mL,20 µg/mL,> 4 µg/mL,100 µg/mL,Not Active,> 20 µg/mL,Not Active,Not Active,> 20 µg/mL,> 20 µg/mL,Not Active,> 20 µg/mL,Not Active,20 µg/mL,MCC at 48 h [18]: 100 µg/mL; EC50 [20]: > 4 µg/mL; EC50 (Human alphaherpesvirus 1 [22]): > 20 µg/mL; EC50 (Punta Toro virus): > 20 µg/mL; EC50 (Human alphaherpesvirus 2): > 20 µg/mL; EC50 (Coxsackievirus B4 [24]): > 4 µg/mL
CC(N)C12CC3CC(CC(C3)C1)C2 (stereo not given) [RIMANTADINE],,,,472 µg/mL,,,,,,,,,,,,,,,,1000 µg/mL,EC50 (Influenza B virus [25]): Not Active; EC50 (Influenza B virus [26]): Not Active

# Reference: ChEMBL document CHEMBL1287642, “Synthesis, antiviral activity and cytotoxicity evaluation of Schiff bases of some 2-phenyl quinazoline-4(3)H-ones” (Eur J Med Chem, 2010)
